Here are results for 14 molecules from ChEMBL document CHEMBL1147950, “Polyphenols based on isoflavones as inhibitors of Helicobacter pylori urease” (Bioorg Med Chem, 2007).

Assay [1] deals with Urease subunit alpha/Urease subunit beta (Helicobacter pylori (strain ATCC 700392 / 26695) (Campylobacterpylori)) (UniProt P69996+P14916). The experiment in a line: Inhibition of Helicobacter pylori ATCC 43504 urease at 400 ug/mL after 3 hrs pre-incubation. The method, boiled down: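 Urease from H. pylori ATCC 43504 cultured 24 h at 37 °C in brucella broth with 10% heat-inactivated horse serum, microaerobic (5% O2, 10% CO2, 85% N2). 4 U enzyme preincubated with test compound 3 h at room temperature. Activity read as ammonia production by the indophenol method; percent inhibition recorded.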

For assay [2], the target named is T1, Urease subunit alpha/Urease subunit beta (Helicobacter pylori (strain ATCC 700392 / 26695) (Campylobacterpylori), UniProt P69996). The experiment in a line: Inhibition of Helicobacter pylori ATCC 43504 urease in presence of 0.4 mM 2-mercaptoethanol after 3 hrs pre-incubation. The method, boiled down: (§1)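 Urease source: H. pylori ATCC 43504 grown 24 h at 37 °C, microaerobic (5% O2, 10% CO2, 85% N2), in brucella broth with 10% heat-inactivated horse serum. Enzyme (4 U) preincubated with test compound 3 h at room temperature. Ammonia production read by the indophenol method. IC50 values from triplicate measurements, reported as mean ± SD.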

Assay [3] concerns the target T1, Urease subunit alpha/Urease subunit beta. Briefly: Inhibition of Helicobacter pylori ATCC 43504 urease after 3 hrs pre-incubation. The procedure, abridged: as §1
Assay [4] shares this target. Briefly: Inhibition of Helicobacter pylori ATCC 43504 urease in presence of 0.4 mM dithiothreitol after 3 hrs pre-incubation. The procedure, abridged:
as §1

pIC50: −log10 of the molar value. “And” between values parts separate entries of the source, which are not always exact repeats. Identical values can stand only once. Some results are limits rather than exact numbers.

In general, inhibition refers to the relative decrease from the control value, in per cent. In general, pIC50 refers to the negative decadic logarithm of the IC50, by convention in mol/L.

T1 sequence (P69996 whole entry): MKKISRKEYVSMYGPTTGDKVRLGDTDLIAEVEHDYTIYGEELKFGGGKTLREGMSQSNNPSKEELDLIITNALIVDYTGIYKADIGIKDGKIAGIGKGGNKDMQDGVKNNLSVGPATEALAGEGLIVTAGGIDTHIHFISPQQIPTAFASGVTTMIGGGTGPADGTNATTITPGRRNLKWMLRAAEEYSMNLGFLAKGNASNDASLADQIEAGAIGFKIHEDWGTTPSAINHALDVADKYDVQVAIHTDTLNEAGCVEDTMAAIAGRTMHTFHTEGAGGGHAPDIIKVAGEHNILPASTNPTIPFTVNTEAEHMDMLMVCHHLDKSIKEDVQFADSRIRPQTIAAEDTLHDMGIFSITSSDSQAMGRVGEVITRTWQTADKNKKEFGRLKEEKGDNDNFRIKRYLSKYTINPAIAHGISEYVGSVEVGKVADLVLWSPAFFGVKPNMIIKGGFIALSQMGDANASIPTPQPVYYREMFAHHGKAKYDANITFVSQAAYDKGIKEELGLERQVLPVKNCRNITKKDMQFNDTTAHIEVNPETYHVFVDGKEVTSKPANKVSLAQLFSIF
T1 sequence (P14916 whole entry, further chain): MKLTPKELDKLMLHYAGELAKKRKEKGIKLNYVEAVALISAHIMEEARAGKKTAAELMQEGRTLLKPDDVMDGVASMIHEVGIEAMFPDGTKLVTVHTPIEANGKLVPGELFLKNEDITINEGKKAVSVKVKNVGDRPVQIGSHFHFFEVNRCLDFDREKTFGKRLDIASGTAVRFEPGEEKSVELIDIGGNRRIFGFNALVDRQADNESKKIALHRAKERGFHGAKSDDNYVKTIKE
Chain of Urease subunit alpha/Urease subunit beta (Helicobacter pylori (strain ATCC 700392 / 26695) (Campylobacterpylori)) (P14916 whole entry, looked up): as the sequence (P14916 whole entry, further chain) above
Chain of Urease subunit alpha/Urease subunit beta (Helicobacter pylori (strain ATCC 700392 / 26695) (Campylobacterpylori)) (P69996 whole entry, looked up): as the sequence (P69996 whole entry) above

`COc1c(O)cc(O)c(C(=O)Cc2ccc(O)cc2)c1O` displayed an inhibition in assay [1] of 17%.
Still for that read-out and setting: the value for `O=C(Cc1ccc(O)cc1)c1ccc(O)c(O)c1O` was 51%; that for `CC(=O)c1ccc(O)c(O)c1O` was 38%.
The same measure, in the same setting: the value for `O=C(Cc1ccc(O)cc1)c1ccc(O)c(O)c1` was 39%; that for `CC(=O)c1ccc(O)cc1O` was 14%.
On the same count and under the same terms, with `COc1ccc(CC(=O)c2ccc(O)cc2O)cc1` the figure was 14%; with `COc1ccc(CC(=O)c2ccc(O)c(O)c2O)cc1`, 44%; with `O=C(Cc1ccc(O)cc1)c1ccc(O)cc1O`, 16%.
In the case of `COc1c(O)cc(O)c2c(=O)c(-c3ccc(O)cc3)coc12`, the inhibition in assay [1] was 23% and 36%.
On to `Oc1ccc(CCc2ccc(O)c(O)c2O)cc1`, for which the figures for the pIC50 in assay [2], in assay [3] and in assay [4] were 4.15, 4.52 and 4.28, respectively. In assay [1], the inhibition was found to be 94.5%.
Regarding `CC(=O)NO` [ACETOHYDROXAMIC ACID], the values for the pIC50 in assay [2], in assay [3] and in assay [4] were 4.72, 4.77 and 4.74, respectively.
Consider `O=c1c(-c2ccc(O)cc2)coc2c(O)c(O)ccc12`, for which the results for the pIC50 in assay [2], in assay [3] and in assay [4] were less than 2.83, 3.85 and less than 2.83, respectively. Besides, the inhibition in assay [1] came out at 81.7%.
In assay [1], `CC(=O)c1ccc(O)c(O)c1` yielded an inhibition of 41%.
The same measure, in the same setting: with `COc1ccc(CC(O)c2ccc(OC)c(OC)c2O)cc1` (configuration not stated) the figure was 42%.
